ChEMBL document CHEMBL1159061, “Synthesis and biological properties of iron chelators based on a bis-2-(2-hydroxy-phenyl)-thiazole-4-carboxamide or -thiocarboxamide (BHPTC) scaffold” (Bioorg Med Chem, 2010)
Activity calls are given as the source filed them. The rule behind the calls is not given here.

Tested on: HepaRG
Experiment: Cytotoxicity against human HepaRG cells assessed as increase in extracellular LDH release at >100 uM after 72 hrs in presence of iron(3)
Type: functional, cell-based
Conditions: not given

SMILES | Activity
O=C(O)c1ccc(O)c(-c2nc(C(=O)NCCOCCOCCNC(=O)c3csc(-c4cc(C(=O)O)ccc4O)n3)cs2)c1 | Active

Tested on: SK-OV-3
Experiment: Antiproliferative activity against human SKOV3 cells at 1 uM after 72 hrs by MTS assay
Type: functional
Conditions: SK-OV-3, 72 h
In short: (§1)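 Cells grown under 5% CO2: KB and HepG2 in DMEM with 10% FCS, penicillin, streptomycin and fungizone; HCT116, HT29, HCT15, MCF7, MCF7R, SK-OV3, PC-3, A549, HL60, K562 and SF268 in RPMI. Cells were plated in 96-well plates and dosed 24 h later from DMSO stocks (controls 1% DMSO final). After 72 h, MTS was added for 3 h at 37 °C and absorbance read at 490 nm. Inhibition = (1 − OD treated/OD control)×100, in triplicate.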

SMILES | inhibition at 1 µM [%]
O=C(O)c1ccc(O)c(-c2nc(C(=O)NCCOCCOCCNC(=O)c3csc(-c4cc(C(=O)O)ccc4O)n3)cs2)c1 | 4

Tested on: HepG2
Experiment: Antiproliferative activity against human HepG2 cells at 10 uM after 72 hrs by MTS assay
Type: functional
Conditions: HepG2, 72 h
In short: as §1

SMILES | inhibition at 10 µM [%]
O=C(O)c1ccc(O)c(-c2nc(C(=O)NCCOCCOCCNC(=O)c3csc(-c4cc(C(=O)O)ccc4O)n3)cs2)c1 | 0

Tested on: Hepatocyte
Experiment: Cytoprotective activity in human hepatocytes assessed as inhibition of FeNTA-induced increase in extracellular LDH activity relative to control
Type: functional
Parameters: scale not given: the % may be the effect or the level left
Conditions: not given

SMILES | Activity [%]
O=C(O)c1ccc(O)c(-c2nc(C(=O)NCCOCCOCCNC(=O)c3csc(-c4cc(C(=O)O)ccc4O)n3)cs2)c1 | 179

Tested on: A549
Experiment: Antiproliferative activity against human A549 cells at 1 uM after 72 hrs by MTS assay
Type: functional
Conditions: A549, 72 h
In short: as §1

SMILES | inhibition at 1 µM [%]
O=C(O)c1ccc(O)c(-c2nc(C(=O)NCCOCCOCCNC(=O)c3csc(-c4cc(C(=O)O)ccc4O)n3)cs2)c1 | 1

Tested on: PC-3
Experiment: Antiproliferative activity against human PC3 cells at 1 uM after 72 hrs by MTS assay
Type: functional
Conditions: PC-3, 72 h
In short: as §1

SMILES | inhibition at 1 µM [%]
O=C(O)c1ccc(O)c(-c2nc(C(=O)NCCOCCOCCNC(=O)c3csc(-c4cc(C(=O)O)ccc4O)n3)cs2)c1 | 0

Tested on: K562
Experiment: Antiproliferative activity against human K562 cells at 1 uM after 72 hrs by MTS assay
Type: functional
Conditions: K562, 72 h
In short: as §1

SMILES | inhibition at 1 µM [%]
O=C(O)c1ccc(O)c(-c2nc(C(=O)NCCOCCOCCNC(=O)c3csc(-c4cc(C(=O)O)ccc4O)n3)cs2)c1 | 0

Tested on: SK-OV-3
Experiment: Antiproliferative activity against human SKOV3 cells at 10 uM after 72 hrs by MTS assay
Type: functional
Conditions: SK-OV-3, 72 h
In short: as §1

SMILES | inhibition at 10 µM [%]
O=C(O)c1ccc(O)c(-c2nc(C(=O)NCCOCCOCCNC(=O)c3csc(-c4cc(C(=O)O)ccc4O)n3)cs2)c1 | 7

Tested on: A549
Experiment: Antiproliferative activity against human A549 cells at 10 uM after 72 hrs by MTS assay
Type: functional
Conditions: A549, 72 h
In short: as §1

SMILES | inhibition at 10 µM [%]
O=C(O)c1ccc(O)c(-c2nc(C(=O)NCCOCCOCCNC(=O)c3csc(-c4cc(C(=O)O)ccc4O)n3)cs2)c1 | 0

Tested on: SF-268
Experiment: Antiproliferative activity against human SF268 cells at 10 uM after 72 hrs by MTS assay
Type: functional
Conditions: SF-268, 72 h
In short: as §1

SMILES | inhibition at 10 µM [%]
O=C(O)c1ccc(O)c(-c2nc(C(=O)NCCOCCOCCNC(=O)c3csc(-c4cc(C(=O)O)ccc4O)n3)cs2)c1 | 0

Tested on: SF-268
Experiment: Antiproliferative activity against human SF268 cells at 1 uM after 72 hrs by MTS assay
Type: functional
Conditions: SF-268, 72 h
In short: as §1

SMILES | inhibition at 1 µM [%]
O=C(O)c1ccc(O)c(-c2nc(C(=O)NCCOCCOCCNC(=O)c3csc(-c4cc(C(=O)O)ccc4O)n3)cs2)c1 | 0

Tested on: HCT-15
Experiment: Antiproliferative activity against human HCT15 cells at 10 uM after 72 hrs by MTS assay
Type: functional
Conditions: HCT-15, 72 h
In short: as §1

SMILES | inhibition at 10 µM [%]
O=C(O)c1ccc(O)c(-c2nc(C(=O)NCCOCCOCCNC(=O)c3csc(-c4cc(C(=O)O)ccc4O)n3)cs2)c1 | 0

Tested on: KB
Experiment: Antiproliferative activity against human KB cells at 10 uM after 72 hrs by MTS assay
Type: functional
Conditions: not given
In short: as §1

SMILES | inhibition at 10 µM [%]
O=C(O)c1ccc(O)c(-c2nc(C(=O)NCCOCCOCCNC(=O)c3csc(-c4cc(C(=O)O)ccc4O)n3)cs2)c1 | 2

Tested on: HL-60
Experiment: Antiproliferative activity against human HL60 cells at 1 uM after 72 hrs by MTS assay
Type: functional
Conditions: HL-60, 72 h
In short: as §1

SMILES | inhibition at 1 µM [%]
O=C(O)c1ccc(O)c(-c2nc(C(=O)NCCOCCOCCNC(=O)c3csc(-c4cc(C(=O)O)ccc4O)n3)cs2)c1 | 0

Tested on: HepG2
Experiment: Antiproliferative activity against human HepG2 cells at 1 uM after 72 hrs by MTS assay
Type: functional
Conditions: HepG2, 72 h
In short: as §1

SMILES | inhibition at 1 µM [%]
O=C(O)c1ccc(O)c(-c2nc(C(=O)NCCOCCOCCNC(=O)c3csc(-c4cc(C(=O)O)ccc4O)n3)cs2)c1 | 0

Tested on: HL-60
Experiment: Antiproliferative activity against human HL60 cells at 10 uM after 72 hrs by MTS assay
Type: functional
Conditions: HL-60, 72 h
In short: as §1

SMILES | inhibition at 10 µM [%]
O=C(O)c1ccc(O)c(-c2nc(C(=O)NCCOCCOCCNC(=O)c3csc(-c4cc(C(=O)O)ccc4O)n3)cs2)c1 | 0

Tested on: MCF7
Experiment: Antiproliferative activity against doxorubicin-resistant human MCF7 cells at 10 uM after 72 hrs by MTS assay
Type: functional
Conditions: MCF7, 72 h
In short: as §1

SMILES | inhibition at 10 µM [%]
O=C(O)c1ccc(O)c(-c2nc(C(=O)NCCOCCOCCNC(=O)c3csc(-c4cc(C(=O)O)ccc4O)n3)cs2)c1 | 2

Tested on: HCT-15
Experiment: Antiproliferative activity against human HCT15 cells at 1 uM after 72 hrs by MTS assay
Type: functional
Conditions: HCT-15, 72 h
In short: as §1

SMILES | inhibition at 1 µM [%]
O=C(O)c1ccc(O)c(-c2nc(C(=O)NCCOCCOCCNC(=O)c3csc(-c4cc(C(=O)O)ccc4O)n3)cs2)c1 | 0

Tested on: MCF7
Experiment: Antiproliferative activity against human MCF7 cells at 1 uM after 72 hrs by MTS assay
Type: functional
Conditions: MCF7, 72 h
In short: as §1

SMILES | inhibition at 1 µM [%]
O=C(O)c1ccc(O)c(-c2nc(C(=O)NCCOCCOCCNC(=O)c3csc(-c4cc(C(=O)O)ccc4O)n3)cs2)c1 | 0

Tested on: HT-29
Experiment: Antiproliferative activity against human HT-29 cells at 1 uM after 72 hrs by MTS assay
Type: functional
Conditions: HT-29, 72 h
In short: as §1

SMILES | inhibition at 1 µM [%]
O=C(O)c1ccc(O)c(-c2nc(C(=O)NCCOCCOCCNC(=O)c3csc(-c4cc(C(=O)O)ccc4O)n3)cs2)c1 | 0

Tested on: K562
Experiment: Antiproliferative activity against human K562 cells at 10 uM after 72 hrs by MTS assay
Type: functional
Conditions: K562, 72 h
In short: as §1

SMILES | inhibition at 10 µM [%]
O=C(O)c1ccc(O)c(-c2nc(C(=O)NCCOCCOCCNC(=O)c3csc(-c4cc(C(=O)O)ccc4O)n3)cs2)c1 | 9

Tested on: HCT-116
Experiment: Antiproliferative activity against human HCT116 cells at 10 uM after 72 hrs by MTS assay
Type: functional
Conditions: HCT-116, 72 h
In short: as §1

SMILES | inhibition at 10 µM [%]
O=C(O)c1ccc(O)c(-c2nc(C(=O)NCCOCCOCCNC(=O)c3csc(-c4cc(C(=O)O)ccc4O)n3)cs2)c1 | 0

Tested on: HCT-116
Experiment: Antiproliferative activity against human HCT116 cells at 1 uM after 72 hrs by MTS assay
Type: functional
Conditions: HCT-116, 72 h
In short: as §1

SMILES | inhibition at 1 µM [%]
O=C(O)c1ccc(O)c(-c2nc(C(=O)NCCOCCOCCNC(=O)c3csc(-c4cc(C(=O)O)ccc4O)n3)cs2)c1 | 0

Tested on: HT-29
Experiment: Antiproliferative activity against human HT-29 cells at 10 uM after 72 hrs by MTS assay
Type: functional
Conditions: HT-29, 72 h
In short: as §1

SMILES | inhibition at 10 µM [%]
O=C(O)c1ccc(O)c(-c2nc(C(=O)NCCOCCOCCNC(=O)c3csc(-c4cc(C(=O)O)ccc4O)n3)cs2)c1 | 1

Tested on: MCF7
Experiment: Antiproliferative activity against doxorubicin-resistant human MCF7 cells at 1 uM after 72 hrs by MTS assay
Type: functional
Conditions: MCF7, 72 h
In short: as §1

SMILES | inhibition at 1 µM [%]
O=C(O)c1ccc(O)c(-c2nc(C(=O)NCCOCCOCCNC(=O)c3csc(-c4cc(C(=O)O)ccc4O)n3)cs2)c1 | 0

Tested on: not listed separately
Experiment: Antiproliferative activity against human HepaRG cells after 72 hrs by MTT assay
Type: functional, cell-based
Conditions: not given
In short: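 Proliferating HepaRG cells at day 4 (seeded at 2.5×10⁴/cm² in William's E, 10% FCS, insulin, glutamine, hydrocortisone) were exposed for 72 h to a concentration series, with or without added iron(III) as each line states. Viability was read by MTT (0.5 mg/L as printed) for 3 h in serum-free medium, DMSO-solubilized formazan at 535 nm, expressed as % of control SDH activity.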

SMILES | IC50 [µM]
O=C(O)c1ccc(O)c(-c2nc(C(=O)NCCOCCOCCNC(=O)c3csc(-c4cc(C(=O)O)ccc4O)n3)cs2)c1 | 120

Tested on: MCF7
Experiment: Antiproliferative activity against human MCF7 cells at 10 uM after 72 hrs by MTS assay
Type: functional
Conditions: MCF7, 72 h
In short: as §1

SMILES | inhibition at 10 µM [%]
O=C(O)c1ccc(O)c(-c2nc(C(=O)NCCOCCOCCNC(=O)c3csc(-c4cc(C(=O)O)ccc4O)n3)cs2)c1 | 0

Tested on: KB
Experiment: Antiproliferative activity against human KB cells at 1 uM after 72 hrs by MTS assay
Type: functional
Conditions: not given
In short: as §1

SMILES | inhibition at 1 µM [%]
O=C(O)c1ccc(O)c(-c2nc(C(=O)NCCOCCOCCNC(=O)c3csc(-c4cc(C(=O)O)ccc4O)n3)cs2)c1 | 0

Tested on: PC-3
Experiment: Antiproliferative activity against human PC3 cells at 10 uM after 72 hrs by MTS assay
Type: functional
Conditions: PC-3, 72 h
In short: as §1

SMILES | inhibition at 10 µM [%]
O=C(O)c1ccc(O)c(-c2nc(C(=O)NCCOCCOCCNC(=O)c3csc(-c4cc(C(=O)O)ccc4O)n3)cs2)c1 | 8
